From ChEMBL document CHEMBL1125136, “Quinolone antibacterial agents substituted at the 7-position with spiroamines. Synthesis and structure-activity relationships” (1990)
In brackets after ≈: the same amount, converted by molar mass.

Key:
Staphylococcus aureus [1] = experiment: Evaluated for minimum inhibitory concentration against […] bacteria Staphylococcus aureus UC-76; format: functional
Procedure, shortened: (§1)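 Broth microdilution MIC by standard technique. Values come from duplicate experiments and are stated as accurate to ±50%.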

Enterobacter cloacae = experiment: Evaluated for minimum inhibitory concentration against gram-negative bacteria Enterobacter cloacae HA 2646; format: functional
Pseudomonas aeruginosa [2] = experiment: Evaluated for minimum inhibitory concentration against gram-negative bacteria Pseudomonas aeruginosa UI-18; format: functional; procedure, shortened: as §1
Enterococcus faecalis = experiment: Evaluated for minimum inhibitory concentration against gram-positive bacteria Staphylococcus faecalis MGH-2
[3] = Evaluated for minimum inhibitory concentration against […] bacteria […] SV-1; format: functional; procedure, shortened: as §1
Staphylococcus aureus [4] = experiment: Evaluated for minimum inhibitory concentration against […] bacteria Staphylococcus aureus H228; format: functional; procedure, shortened: as §1
Klebsiella pneumoniae = experiment: Evaluated for minimum inhibitory concentration against gram-negative bacteria Klebsiella pneumoniae MGH-2; format: functional; procedure, shortened: as §1
Escherichia coli [5] = experiment: Evaluated for minimum inhibitory concentration against gram-negative bacteria Escherichia coli Vogel; format: functional; procedure, shortened: as §1
Streptococcus pyogenes [6] = experiment: Evaluated for minimum inhibitory concentration against gram-positive bacteria Streptococcus pyogenes C203
Escherichia coli [7] = experiment: Evaluated for minimum concentration needed to produce linear DNA at an intensity relative to oxolinic acid at 10 mg/mL. by gyrase mediated cleavage of DNA in Escherichia coli 560.; format: functional; details: read-out: MIC
Pseudomonas = experiment: Evaluated for minimum inhibitory concentration against gram-negative bacteria Pseudomonas rettgeri H1771; format: functional; procedure, shortened: as §1
Escherichia coli [8] = experiment: In vivo protective dose was determined in mouse protection assay in Escherichia coli Vogel after subcutaneous administration; format: functional; details: sc, read-out: PD50
Procedure, shortened: (§2)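 Female Charles River CD-1 mice were given an acute, lethal, systemic infection. A single dose of compound was given at the time of challenge, by the route stated in the line, with 16 animals per dose level. The read-out is the median protective dose (PD50, mg/kg). Per the footnote, values come from 16 animals per test, with a mean variation of ±34%.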

Streptococcus pneumoniae [9] = experiment: In vivo protective dose was determined against Streptococcus pneumoniae SV-1 after subcutaneous administration; details: sc, read-out: PD50
Pseudomonas aeruginosa [10] = experiment: In vivo protective dose was determined against Pseudomonas aeruginosa UI-18. after subcutaneous administration; format: functional; details: sc, read-out: PD50; procedure, shortened: as §2
Streptococcus pyogenes [11] = experiment: In vivo protective dose was determined against Streptococcus pyogenes after subcutaneous administration; details: sc, read-out: PD50
Escherichia coli [12] = experiment: In vivo protective dose for mouse protection assay in Escherichia coli Vogel after peroral administration; format: functional; details: po, read-out: PD50; procedure, shortened: as §2
Streptococcus pyogenes [13] = experiment: In vivo protective dose was determined against Streptococcus pyogenes after peroral administration; details: po, read-out: PD50
Staphylococcus aureus [14] = experiment: In vivo protective dose was determined against Staphylococcus aureus VC76 after peroral administration; format: functional; details: po, read-out: PD50; procedure, shortened: as §2
Staphylococcus aureus [15] = experiment: In vivo protective dose was determined against Staphylococcus aureus VC76. after subcutaneous administration; format: functional; details: sc, read-out: PD50; procedure, shortened: as §2
Pseudomonas aeruginosa [16] = experiment: In vivo protective dose was determined against Pseudomonas aeruginosa UI-18. after peroral administration; format: functional; details: po, read-out: PD50; procedure, shortened: as §2
Streptococcus pneumoniae [17] = experiment: In vivo protective dose was determined against Streptococcus pneumoniae SV-1 after peroral administration; details: po, read-out: PD50

Compound | MIC (Staphylococcus aureus [1]) | MIC (Enterobacter cloacae) | MIC (Pseudomonas aeruginosa [2]) | MIC (Enterococcus faecalis) | MIC [3] | MIC (Staphylococcus aureus [4]) | MIC (Klebsiella pneumoniae) | MIC (Escherichia coli [5]) | MIC (Streptococcus pyogenes [6]) | minimum concentration for gyrase-mediated DNA cleavage (Escherichia coli [7]) | MIC (Pseudomonas) | ED50 (Escherichia coli [8]) | ED50 (Escherichia coli [12]) | other results
CC1COc2c(N3CCC4(CCN(C)C4)C3)c(F)c(N)c3c(=O)c(C(=O)O)cn1c23 (stereo not drawn) | 0.1 µg/mL (≈ 0.24 µM) | 0.4 µg/mL (≈ 0.96 µM) | 12.5 µg/mL (≈ 30 µM) | 0.4 µg/mL (≈ 0.96 µM) | 0.4 µg/mL (≈ 0.96 µM) | 0.4 µg/mL (≈ 0.96 µM) | 0.8 µg/mL (≈ 1.92 µM) | 0.4 µg/mL (≈ 0.96 µM) | 0.2 µg/mL (≈ 0.48 µM) | 1 µg/mL | 6.3 µg/mL (≈ 15.1 µM) |  |  | 
CCn1cc(C(=O)O)c(=O)c2cc(F)c(N3CCC(N)C3)c(F)c21 (stereo not drawn) | 0.05 µg/mL (≈ 0.148 µM) | 0.1 µg/mL (≈ 0.296 µM) | 0.4 µg/mL (≈ 1.19 µM) | 0.8 µg/mL (≈ 2.37 µM) | 0.4 µg/mL (≈ 1.19 µM) | 0.4 µg/mL (≈ 1.19 µM) | 0.2 µg/mL (≈ 0.593 µM) | 0.05 µg/mL (≈ 0.148 µM) | 0.4 µg/mL (≈ 1.19 µM) | 1 µg/mL | 0.2 µg/mL (≈ 0.593 µM) |  |  | 
CCn1cc(C(=O)O)c(=O)c2cc(F)c(N3CCC4(CCN(C)C4)C3)c(F)c21 (stereo not drawn) | 0.006 µg/mL (≈ 0.0153 µM) | 0.1 µg/mL (≈ 0.255 µM) | 0.8 µg/mL (≈ 2.04 µM) | 0.1 µg/mL (≈ 0.255 µM) | 0.4 µg/mL (≈ 1.02 µM) | 0.1 µg/mL (≈ 0.255 µM) | 0.1 µg/mL (≈ 0.255 µM) | 0.006 µg/mL (≈ 0.0153 µM) | 0.2 µg/mL (≈ 0.511 µM) | 1 µg/mL | 0.8 µg/mL (≈ 2.04 µM) | 3.4 mg/kg | 8.4 mg/kg | ED50 (Streptococcus pneumoniae [9]): 11 mg/kg; ED50 (Pseudomonas aeruginosa [10]): 70 mg/kg; ED50 (Streptococcus pyogenes [11]): 27 mg/kg; ED50 (Streptococcus pyogenes [13]): 38 mg/kg; ED50 (Staphylococcus aureus [14]): 9 mg/kg; ED50 (Staphylococcus aureus [15]): 4 mg/kg; ED50 (Pseudomonas aeruginosa [16]): 140 mg/kg; ED50 (Streptococcus pneumoniae [17]): 43 mg/kg
CCn1cc(C(=O)O)c(=O)c2cc(F)c(N3CCC4(CCNC4)C3)c(F)c21 (stereo not drawn) | 0.05 µg/mL (≈ 0.132 µM) | 0.2 µg/mL (≈ 0.53 µM) | 0.8 µg/mL (≈ 2.12 µM) | 0.2 µg/mL (≈ 0.53 µM) | 0.2 µg/mL (≈ 0.53 µM) | 0.1 µg/mL (≈ 0.265 µM) | 0.2 µg/mL (≈ 0.53 µM) | 0.1 µg/mL (≈ 0.265 µM) | 0.1 µg/mL (≈ 0.265 µM) | 2.5 µg/mL | 1.6 µg/mL (≈ 4.24 µM) | 15 mg/kg | > 100 mg/kg | 
CCN1CCC2(CCN(c3c(F)cc4c(=O)c(C(=O)O)cn(C5CC5)c4c3F)C2)C1 (stereo not drawn) | 0.025 µg/mL (≈ 0.0599 µM) | 0.2 µg/mL (≈ 0.479 µM) | 1.6 µg/mL (≈ 3.83 µM) | 0.1 µg/mL (≈ 0.24 µM) | 0.2 µg/mL (≈ 0.479 µM) | 0.1 µg/mL (≈ 0.24 µM) | 0.2 µg/mL (≈ 0.479 µM) | 0.1 µg/mL (≈ 0.24 µM) | 0.2 µg/mL (≈ 0.479 µM) | 0.5 µg/mL | 0.4 µg/mL (≈ 0.958 µM) |  |  | 
CCn1cc(C(=O)O)c(=O)c2cc(F)c(N3CCC4(CCCN4)C3)c(F)c21.Cl (stereo not drawn) | 0.8 µg/mL | 0.2 µg/mL | 1.6 µg/mL | 3.1 µg/mL | 1.6 µg/mL | 1.6 µg/mL | 0.4 µg/mL | 0.2 µg/mL | 1.6 µg/mL | 2.5 µg/mL | 0.8 µg/mL |  |  | 
CCn1cc(C(=O)O)c(=O)c2c(F)c(F)c(N3CCC4(CCN(C)C4)C3)c(F)c21 (stereo not drawn) | 0.2 µg/mL (≈ 0.489 µM) | 0.8 µg/mL (≈ 1.95 µM) | 6.3 µg/mL (≈ 15.4 µM) | 1.6 µg/mL (≈ 3.91 µM) | 0.8 µg/mL (≈ 1.95 µM) | 0.8 µg/mL (≈ 1.95 µM) | 1.6 µg/mL (≈ 3.91 µM) | 0.8 µg/mL (≈ 1.95 µM) | 1.6 µg/mL (≈ 3.91 µM) | 5 µg/mL | 6.3 µg/mL (≈ 15.4 µM) | 12.5 mg/kg | 22 mg/kg | 
O=C(O)c1cn(C2CC2)c2c(F)c(N3CCC4(CCCN4)C3)c(F)cc2c1=O (stereo not drawn) | 0.4 µg/mL (≈ 1.03 µM) | 0.025 µg/mL (≈ 0.0642 µM) | 0.2 µg/mL (≈ 0.514 µM) | 0.4 µg/mL (≈ 1.03 µM) | 0.4 µg/mL (≈ 1.03 µM) | 0.05 µg/mL (≈ 0.128 µM) | 0.1 µg/mL (≈ 0.257 µM) | 0.025 µg/mL (≈ 0.0642 µM) | 0.4 µg/mL (≈ 1.03 µM) | 0.5 µg/mL | 0.8 µg/mL (≈ 2.05 µM) | 1 mg/kg | 4 mg/kg | 
CCn1cc(C(=O)O)c(=O)c2cc(F)c(N3CCCC4(CCCNC4)C3)nc21 (stereo not drawn) | 3.1 µg/mL (≈ 7.98 µM) | 25 µg/mL (≈ 64.4 µM) | 50 µg/mL (≈ 129 µM) | 12.5 µg/mL (≈ 32.2 µM) | 12.5 µg/mL (≈ 32.2 µM) | 6.3 µg/mL (≈ 16.2 µM) | 25 µg/mL (≈ 64.4 µM) | 12.5 µg/mL (≈ 32.2 µM) | 50 µg/mL (≈ 129 µM) | 50 µg/mL | 100 µg/mL (≈ 257 µM) |  |  | 
O=C(O)c1cn(C2CC2)c2c(F)c(N3CCC4(CCNC4)C3)c(F)cc2c1=O (stereo not drawn) | 0.025 µg/mL (≈ 0.0642 µM) | 0.2 µg/mL (≈ 0.514 µM) | 1.6 µg/mL (≈ 4.11 µM) | 0.4 µg/mL (≈ 1.03 µM) | 0.1 µg/mL (≈ 0.257 µM) | 0.2 µg/mL (≈ 0.514 µM) | 0.4 µg/mL (≈ 1.03 µM) | 0.2 µg/mL (≈ 0.514 µM) | 0.025 µg/mL (≈ 0.0642 µM) | 0.1 µg/mL | 0.8 µg/mL (≈ 2.05 µM) | 7 mg/kg | > 100 mg/kg | 
